The record followed here is paper PMC11628833 (Acta Pharmaceutica Sinica. B, 2024).

One assay has as its target T1, human TLR7 (Homo sapiens, UniProt Q9NYK1).
T1 sequence (Q9NYK1 27-1049): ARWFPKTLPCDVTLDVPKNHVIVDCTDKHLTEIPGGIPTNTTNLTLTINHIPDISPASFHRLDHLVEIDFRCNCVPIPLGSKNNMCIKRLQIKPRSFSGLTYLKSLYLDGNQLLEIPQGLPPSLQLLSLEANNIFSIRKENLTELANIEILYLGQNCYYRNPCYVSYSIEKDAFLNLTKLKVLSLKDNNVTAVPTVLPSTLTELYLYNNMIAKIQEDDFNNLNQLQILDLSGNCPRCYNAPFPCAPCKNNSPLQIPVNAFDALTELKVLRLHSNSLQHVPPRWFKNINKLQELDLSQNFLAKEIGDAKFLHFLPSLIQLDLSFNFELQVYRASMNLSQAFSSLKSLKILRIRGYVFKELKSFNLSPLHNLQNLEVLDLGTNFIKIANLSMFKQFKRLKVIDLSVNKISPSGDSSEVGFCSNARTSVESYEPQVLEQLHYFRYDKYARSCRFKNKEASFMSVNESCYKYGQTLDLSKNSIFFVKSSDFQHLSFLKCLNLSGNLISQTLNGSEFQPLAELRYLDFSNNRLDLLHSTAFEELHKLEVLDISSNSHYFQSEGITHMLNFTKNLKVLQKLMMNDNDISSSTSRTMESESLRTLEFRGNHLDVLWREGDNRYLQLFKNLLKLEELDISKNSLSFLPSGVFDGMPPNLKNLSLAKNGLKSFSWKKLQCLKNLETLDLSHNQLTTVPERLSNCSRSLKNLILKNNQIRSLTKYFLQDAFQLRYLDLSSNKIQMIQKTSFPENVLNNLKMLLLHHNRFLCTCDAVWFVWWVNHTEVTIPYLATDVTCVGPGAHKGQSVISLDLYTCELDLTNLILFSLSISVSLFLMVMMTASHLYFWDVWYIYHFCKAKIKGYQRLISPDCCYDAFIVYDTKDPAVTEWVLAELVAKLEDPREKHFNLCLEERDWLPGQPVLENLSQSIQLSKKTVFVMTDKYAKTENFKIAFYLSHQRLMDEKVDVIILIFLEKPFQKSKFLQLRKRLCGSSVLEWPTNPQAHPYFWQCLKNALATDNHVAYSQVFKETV
As to the kind of experiment: SEAP reporter assay in HEK-Blue hTLR7 cells. Format: cell-based. The procedure, abridged:
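HEK-Blue hTLR7 cells (stable human TLR7 with SEAP reporter) were plated at 5 × 10^5 cells/mL in DMEM with 10% heat-inactivated FBS. They were treated with R848 and varying test compound concentrations at 37 °C for 20–24 h. Medium was mixed with QUANTI-Blue, incubated at 37 °C for about 30 min, and read at 620 nm. R848-only = 100% activation; untreated = 0%.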

For another assay, the target named is T2, hTLR8 (Homo sapiens, UniProt Q9NR97).
T2 sequence (Q9NR97 27-1041): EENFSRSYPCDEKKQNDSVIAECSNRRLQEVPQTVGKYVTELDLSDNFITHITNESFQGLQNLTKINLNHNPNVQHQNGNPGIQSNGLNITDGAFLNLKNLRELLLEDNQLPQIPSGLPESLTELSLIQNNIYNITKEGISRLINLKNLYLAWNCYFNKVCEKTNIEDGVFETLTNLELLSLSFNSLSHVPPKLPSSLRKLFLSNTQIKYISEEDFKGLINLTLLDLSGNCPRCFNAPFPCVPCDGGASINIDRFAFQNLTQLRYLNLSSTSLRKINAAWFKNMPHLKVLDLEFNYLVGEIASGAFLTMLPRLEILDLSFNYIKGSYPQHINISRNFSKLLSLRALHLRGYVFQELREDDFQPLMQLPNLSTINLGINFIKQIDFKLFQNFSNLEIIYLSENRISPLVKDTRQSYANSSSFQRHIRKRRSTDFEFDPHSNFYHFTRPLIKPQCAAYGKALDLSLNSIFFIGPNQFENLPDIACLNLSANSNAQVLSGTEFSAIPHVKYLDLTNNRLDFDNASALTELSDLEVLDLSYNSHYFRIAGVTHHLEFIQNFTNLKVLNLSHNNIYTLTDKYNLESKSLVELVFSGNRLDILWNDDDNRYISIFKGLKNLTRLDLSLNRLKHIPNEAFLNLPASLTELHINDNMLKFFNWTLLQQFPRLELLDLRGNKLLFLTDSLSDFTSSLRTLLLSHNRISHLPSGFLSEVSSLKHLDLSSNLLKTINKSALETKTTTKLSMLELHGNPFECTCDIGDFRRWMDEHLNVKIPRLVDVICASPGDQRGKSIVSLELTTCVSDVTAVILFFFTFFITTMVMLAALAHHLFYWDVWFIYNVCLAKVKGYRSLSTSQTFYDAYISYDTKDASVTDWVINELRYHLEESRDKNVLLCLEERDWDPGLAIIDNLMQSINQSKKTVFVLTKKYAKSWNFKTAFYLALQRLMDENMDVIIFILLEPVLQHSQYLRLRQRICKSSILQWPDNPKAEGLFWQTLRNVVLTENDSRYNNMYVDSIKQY
As to the kind of experiment: SEAP reporter assay in HEK-Blue hTLR8 cells. Format: cell-based. (In general: A reporter such as luciferase makes a cellular process visible.)

For assay [1], the system named is IL-8 mRNA (TLR7 downstream). Put plainly: RT-PCR analysis of IL-8 mRNA in R848 treated HEK-Blue TLR7 cells. The class given is cell-based, human. The conditions noted are these: 2 μg/mL R848 treated HEK-Blue TLR7 cells. The procedure, abridged: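 HEK-Blue TLR7 cells were seeded at 1 × 10^6 cells/well for 24 h, then switched to serum-free medium. They were treated ± R848 with various test compound concentrations for 16 h at 37 °C. IL-8 mRNA was quantified by RT-PCR using the ΔΔCt method, with GAPDH as reference and normalization to untreated cells.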

A further assay relates to MRL/lpr mice. Put plainly: MRL/lpr mice SLE model. The conditions noted are these: female MRL/lpr mice, S14 50 mg/kg oral once daily; vs placebo. The class given is in vivo, mouse. In outline:
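Mice were 14-week-old female MRL/lpr, randomized by body weight, n = 12/group, treated 4 weeks. Oral test compound in 10% w/v PEG-400/1,3-propanediol/water (55:20:25): 100 mg/kg twice daily, or a second compound at 50 mg/kg once daily. Controls: hydroxychloroquine 100 mg/kg daily in saline; saline placebo. Weekly: survival, body weight, skin lesions, and fundus-vein plasma for ANA/anti-dsDNA ELISA. Endpoint: spleen weight and H&E kidney histology.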

Assay [2] has as its target T3, TLR7 extracellular domain (Macaca mulatta, UniProt B3Y653, N167Q/N389Q/N488Q/N799Q, form not given).
T3 sequence (B3Y653 27-839 N167Q/N389Q/N488Q/N799Q): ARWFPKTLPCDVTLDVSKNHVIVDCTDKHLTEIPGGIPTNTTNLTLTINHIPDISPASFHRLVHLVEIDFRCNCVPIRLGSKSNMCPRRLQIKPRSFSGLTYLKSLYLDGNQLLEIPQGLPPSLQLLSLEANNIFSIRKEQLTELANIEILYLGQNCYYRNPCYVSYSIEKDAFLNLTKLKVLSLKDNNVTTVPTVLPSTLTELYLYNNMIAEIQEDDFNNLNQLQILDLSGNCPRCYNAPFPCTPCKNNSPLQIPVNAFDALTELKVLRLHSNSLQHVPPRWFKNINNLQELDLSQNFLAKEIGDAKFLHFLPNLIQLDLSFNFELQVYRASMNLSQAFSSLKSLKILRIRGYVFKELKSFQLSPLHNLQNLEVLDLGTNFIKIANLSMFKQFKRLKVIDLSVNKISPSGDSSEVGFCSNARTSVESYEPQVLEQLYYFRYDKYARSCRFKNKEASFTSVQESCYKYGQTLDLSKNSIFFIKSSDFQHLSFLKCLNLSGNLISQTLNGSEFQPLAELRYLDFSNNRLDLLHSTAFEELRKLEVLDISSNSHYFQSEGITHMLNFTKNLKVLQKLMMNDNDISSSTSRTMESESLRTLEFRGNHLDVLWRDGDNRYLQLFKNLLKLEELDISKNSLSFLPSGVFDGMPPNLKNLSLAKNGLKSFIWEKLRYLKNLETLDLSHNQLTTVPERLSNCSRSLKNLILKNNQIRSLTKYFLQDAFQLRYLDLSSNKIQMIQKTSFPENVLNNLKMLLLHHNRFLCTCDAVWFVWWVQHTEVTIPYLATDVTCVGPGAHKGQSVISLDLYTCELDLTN
As to the kind of experiment: ITC titration to TLR7 recombinant protein. Format: binding, Monkey (Macaca mulatta). In outline: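 Titrations used the same purified rhesus TLR7 ectodomain, at 298 K in citrate/NaOH pH 4.8, 150 mmol/L NaCl. Syringe held 1 mmol/L test compound or loxoribine; cell held TLR7, with or without the other ligand pre-added. Each run was one small injection followed by 18 injections at 180 s intervals. Kd and ΔH obtained by single-site binding model fitting.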

Setting [3] is: 1 mmol/L loxoribine into 50 μmol/L TLR7, absence of TH-407b.

By IC50 is commonly meant the point on the concentration scale where inhibition reaches its midpoint. In general, Kd refers to the concentration at which binding is half-saturated.

For the compound `O=C(c1ccco1)N1CCN(c2ccc([N+](=O)[O-])c3ncccc23)CC1` [Compound S13], the IC50 on human TLR7 was found to be 530 ± 110 nM; against hTLR8, 100 ± 10 nM.
Consider `COc1ccc(C(=O)N2CCN(c3ccc([N+](=O)[O-])c4cccnc34)CC2)cc1` [Compound S24], for which, in assay [1], the “IL-8 mRNA level” value was “inactive”.
In the case of `Cc1ccc(C(=O)N2CCN(c3ccc([N+](=O)[O-])c4ncccc34)CC2)cc1` [Compound S2], the concentration for half-maximal inhibition (IC50) at human TLR7 was found to be 860 ± 390 nM; on hTLR8 it was 110 ± 40 nM.
For the compound `O=C(c1cccs1)N1CCN(c2ccc([N+](=O)[O-])c3ncccc23)CC1` [Compound S12], the IC50 against human TLR7 was 2120 ± 580 nM; against hTLR8, 60 ± 30 nM.
For `O=C(c1ccc(F)cc1)N1CCN(c2ccc([N+](=O)[O-])c3ncccc23)CC1` [Compound S7] the same measures were 1150 ± 160 nM and 100 ± 50 nM.
Turning to `COc1ccc(C(=O)N2CCN(c3ccc(N)c4ncccc34)CC2)cc1` [Compound S21], the midpoint of inhibition on hTLR8, the IC50, lay at 820 ± 40 nM.
Regarding `O=C(c1ccncc1)N1CCN(c2ccc([N+](=O)[O-])c3ncccc23)CC1` [Compound S14], the IC50 at human TLR7 was found to be 3000 ± 370 nM. Also, at hTLR8, the IC50 came to 60 ± 10 nM. Moreover, in the assay with MRL/lpr mice, the “ANA and anti-ds-DNA antibody levels” value is given as “no significant alterations”; the glomerular diameter entry is reported as “no significant alterations”; the skin lesion severity result was “no significant alterations”; the spleen index result is “no significant alterations”. Further, in the assay on MRL/lpr mice, the survival rate result is on record as “notably lower than the placebo group”.
With `C=CCn1c(=O)n([C@@H]2O[C@H](CO)[C@@H](O)[C@H]2O)c2nc(N)[nH]c(=O)c21` [loxoribine], in assay [2] (setting [3]), the Kd amounted to 4400 nM and the ΔH is -5.828 kcal/mol. Also, the “heat change upon titration” value in assay [2] (loxoribine into TLR7 in the presence of pre-mixed 500 μmol/L TH-407b) was “completely obliterated”.
In the case of `O=C(c1ccccc1)N1CCN(c2ccc([N+](=O)[O-])c3ncccc23)CC1` [Compound S6], the results for the half-inhibitory concentration (IC50) against human TLR7 and against hTLR8 were 1070 ± 420 nM and 100 ± 70 nM, respectively.
For `COc1ccc(C(=O)N2CCN(c3ccc([N+](=O)[O-])c4ncccc34)CC2)c(OC)c1` [Compound S11] the same measures were 410 ± 330 nM and 60 ± 30 nM.
For `O=C(c1ccc([N+](=O)[O-])cc1)N1CCN(c2ccc([N+](=O)[O-])c3ncccc23)CC1` [Compound S5] the same measures were 640 ± 210 nM and 150 ± 40 nM.
The matching figures for `O=C(c1ccc(Br)cc1)N1CCN(c2ccc([N+](=O)[O-])c3ncccc23)CC1` [Compound S8]: 970 ± 1230 nM and 140 ± 170 nM.
On to `O=[N+]([O-])c1ccc(-c2ccc(O)cc2)c2cccnc12` [Compound S15], for which the IC50 against human TLR7 and on hTLR8 was 20 ± 10 nM throughout.
For the compound `COc1ccc(C(=O)N2CCN(c3ccc([N+](=O)[O-])c4ncccc34)CC2)cc1` [Compound S4], the IC50 against human TLR7 is 530 ± 90 nM; against hTLR8, 70 ± 10 nM.
In the case of `COc1ccccc1C(=O)N1CCN(c2ccc([N+](=O)[O-])c3ncccc23)CC1` [Compound S10], the IC50 against human TLR7 came to 3060 ± 2720 nM; on hTLR8 it was 60 ± 10 nM.
For `O=[N+]([O-])c1ccc(-c2ccc(CO)cc2)c2cccnc12` [Compound S16] the same measures were 660 ± 130 nM and 1300 ± 30 nM.
For `COc1cccc(C(=O)N2CCN(c3ccc([N+](=O)[O-])c4ncccc34)CC2)c1` [Compound S9] the same measures were 1280 ± 1050 nM and 80 ± 30 nM.
